Reference: ChEMBL document CHEMBL1165996, “Terpenoids from Salvia trijuga” (J Nat Prod, 2010)
pIC50: −log10 of the molar value.

Experiments:
Type in all cases: functional, cell-based
[1] = system: A549; assay: Cytotoxicity against human A549 cells after 48 hrs by MTT assay; conditions: A549, 48 h
Procedure, shortened: (§1)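 Cells seeded in 96-well plates 12 h before dosing, then continuously exposed to a range of compound concentrations for 48 h. MTT added for a further 4 h, then 20% SDS added and left 12 h at room temperature. OD read at 595 nm. IC50 calculated by the Reed and Muench method.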

[2] = system: HL-60; assay: Cytotoxicity against human HL60 cells after 48 hrs by MTT assay; conditions: HL-60, 48 h; procedure, shortened: as §1
[3] = system: MCF7; assay: Cytotoxicity against human MCF7 cells after 48 hrs by MTT assay; conditions: MCF7, 48 h; procedure, shortened: as §1
[4] = system: SW480; assay: Cytotoxicity against human SW480 cells after 48 hrs by MTT assay; conditions: SW480, 48 h; procedure, shortened: as §1
[5] = system: SMMC-7721; assay: Cytotoxicity against human SMMC7721 cells after 48 hrs by MTT assay; conditions: SMMC-7721, 48 h; procedure, shortened: as §1

SMILES | pIC50 [1] | pIC50 [2] | pIC50 [3] | pIC50 [4] | pIC50 [5]
C[C@@H]1CC[C@]2(C(=O)O)CC[C@]3(C)C(=CC[C@@H]4[C@@]5(C)C(CO)=CC(C)(C)[C@@H]5CC[C@]43C)[C@@H]2[C@]1(C)O [HYPTASIENIC ACID] | 4.61 | 4.81 | < 4.40 | 4.96 | 4.68
C/C=C(\C)C(=O)O[C@@H]1C/C(C)=C/CC[C@@]2(C)O[C@@H]2[C@@H](OC(=O)C(C)C(C)OC(C)=O)[C@H]1C(C)C (stereo not given in full) [TRIJUGIN I] | < 4.40 | 4.77 | < 4.40 | 4.60 | 4.47
